Data taken from ChEMBL document CHEMBL1143630, “Successful in silico discovery of novel nonsteroidal ligands for human sex hormone binding globulin” (J Med Chem, 2005).

These compounds were tested against T1, Sex hormone-binding globulin (Homo sapiens) (UniProt P04278) (assay: Association […] constant for human sex hormone-binding globulin (SHBG)).
T1 sequence (whole entry): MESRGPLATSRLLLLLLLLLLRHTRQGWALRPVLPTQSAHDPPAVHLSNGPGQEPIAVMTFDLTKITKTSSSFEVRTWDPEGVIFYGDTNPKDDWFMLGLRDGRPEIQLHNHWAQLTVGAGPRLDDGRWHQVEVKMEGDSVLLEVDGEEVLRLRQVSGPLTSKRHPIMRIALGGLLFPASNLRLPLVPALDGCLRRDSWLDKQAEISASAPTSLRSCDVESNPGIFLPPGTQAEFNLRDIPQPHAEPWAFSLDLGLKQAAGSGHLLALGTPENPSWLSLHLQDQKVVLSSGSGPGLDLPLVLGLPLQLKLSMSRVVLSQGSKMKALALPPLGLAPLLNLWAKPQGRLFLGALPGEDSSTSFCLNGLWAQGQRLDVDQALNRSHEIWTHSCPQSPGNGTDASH

| SMILES | Ka |
| --- | --- |
| CC1=C[C@@H](C)[C@@]2(CO)CO[C@@H](c3ccc(O)cc3)[C@@H]1[C@H]2C | 130000 M⁻¹ |
| O=C(Cc1ccc(O)cc1)c1ccc(O)cc1O | 1.2e+06 M⁻¹ |
| COc1cc([C@H]2OC[C@]3(CO)[C@H](C)[C@H]2C(C)=C[C@@H]3C)ccc1O | 730000 M⁻¹ |

What follows are compounds tested against T2, Sex hormone-binding globulin (Homo sapiens, UniProt P04278) (assay: Inhibitory concentration against [3H]-DHT binding to human sex hormone-binding globulin (SHBG)).
T2 sequence (P04278 whole entry): T1 sequence (whole entry)
How it was run: (§1)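 Human pregnancy serum diluted 1:200 (about 1 nM SHBG), stripped of endogenous steroid with dextran-coated charcoal, mixed with [3H]DHT at 10 nM. Triplicate test compound added, incubated overnight at room temperature. Dextran-coated charcoal slurry then added for 10 min at 0°C and centrifuged to separate bound from free label. Bound label counted by scintillation and expressed relative to the no-competitor control.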

| SMILES | IC50 |
| --- | --- |
| CC1=C[C@@H](C)[C@@]2(CO)CO[C@@H](c3ccc(O)cc3)[C@@H]1[C@H]2C | 124 µM |
| O=C(Cc1ccc(O)cc1)c1ccc(O)cc1O | 13.6 µM |
| COc1cc([C@H]2OC[C@]3(CO)[C@H](C)[C@H]2C(C)=C[C@@H]3C)ccc1O | 22.4 µM |

These compounds were tested against T1, Sex hormone-binding globulin (Homo sapiens) (assay: In vitro inhibition of [3H]DHT binding to human sex hormone-binding globulin (SHBG)).
Set-up: concentration or dose not given beside the values
How it was run: as §1

| SMILES | Reduction |
| --- | --- |
| COC(=O)c1ccc(CC(=O)c2ccc(O)cc2O)o1 | 10% |
| CC[C@@H](O)c1ccc(OC[C@H](O)CN2CCCCC2)c(OC)c1 | 5% |
| C[C@H]1CC[C@H]2[C@@](C)(CO)[C@@H](O)CC[C@]2(C)[C@@]12CC[C@](CO)(CC(=O)O)O2 | 2% |
| C[C@H]1CC[C@H]2[C@@](C)(CO)[C@H](O)CC[C@]2(C)[C@@]12CC[C@@](C)(CO)O2 | 6% |
| COc1cc(/C=C/C(=O)c2c(O)cc(C)oc2=O)ccc1O | 2% |
| COc1cc2c(cc1O)CCN(C[C@@H](O)CNCCO)[C@H]2C | 12% |
| CC1=C[C@@H](C)[C@@]2(CO)CO[C@@H](c3ccc(O)cc3)[C@@H]1[C@H]2C | 56% |
| Cc1c(CC(=O)N[C@@H](C)C(=O)O)c(=O)oc2cc(O)ccc12 | 0% |
| CC(=O)c1c(O)c(C)c(O)c2c1OC1=CC(=O)[C@H](C(C)=O)C(=O)[C@]12C | 4% |
| COC(=O)c1cc(CC(=O)c2ccc(O)cc2O)c(C)o1 | 0% |
| Cc1cc(O)c(C(=O)/C=C/c2ccc(O)c([N+](=O)[O-])c2)c(=O)o1 | 1% |
| CC[C@H](NC(=O)Cc1c(C)c2ccc(O)cc2oc1=O)C(=O)O | 0% |
| CC(=O)Oc1ccc2c(C)c(C[C@H](C)O)c(=O)oc2c1 | 42% |
| C=C1CC[C@H]2[C@](C)(CO)[C@H](O)CC[C@@]2(C)[C@@H]1C/C=C1/C(=O)OC[C@@H]1O | 0% |
| CC1(C)CC2(CC(C)(C)c3cc(O)c(O)cc32)c2cc(O)c(O)cc21 | 48% |
| Cc1c(CCC(=O)O)c(=O)oc2c(C)c(O)ccc12 | 46% |
| C[C@H]1CC[C@@H]2[C@](C)(CO)[C@H](O)CC[C@@]2(C)[C@@]12C[C@@]1(COC(=O)C1)CO2 | 9% |
| C=C1CC[C@H]2[C@](C)(CO)[C@H](O)CC[C@@]2(C)[C@@H]1C/C=C1/C(=O)OC[C@H]1O | 7% |
| O=C(Cc1ccc(O)cc1)c1ccc(O)cc1O | 95% |
| C=C1CC[C@H]2[C@](C)(CO)[C@H](O)CC[C@@]2(C)[C@@H]1/C=C/C1=CCOC1=O | 0% |
| O=C(/C=C/c1cccnc1)c1ccc(O)cc1 | 57% |
| O=C(Cc1ccc2cccnc2c1)c1ccc(O)cc1O | 0% |
| COc1cc([C@H]2OC[C@]3(CO)[C@H](C)[C@H]2C(C)=C[C@@H]3C)ccc1O | 84% |
| CN1CCc2cc(O)c(O)cc2[C@H]1Cc1ccc(O)c(O)c1 | 14% |
| O=C1C=CC2=C3c4cc(O)c(O)cc4C[C@@]3(O)COC2=C1O | 6% |
| O=C1C=CC2=N[C@@]34CCCC[C@@H]3[C@@H](c3ccc(O)cc3)C=C(c3ccccc3)N4C2=C1 | 0% |
| C[C@H]1CC[C@@H]2[C@](C)(CO)[C@H](O)CC[C@@]2(C)[C@]12CC[C@@]1(CCOC1)O2 | 11% |
| O=C1C=CC2=C3c4ccc(O)cc4OC[C@]3(O)CC2=C1 | 27% |

Each compound was assayed against T1, Sex hormone-binding globulin (Homo sapiens) (assay: Relative binding affinity towards human sex hormone-binding globulin (SHBG) compared to estradiol).
How it was run: as §1

| SMILES | relative binding affinity (RBA) |
| --- | --- |
| CC1=C[C@@H](C)[C@@]2(CO)CO[C@@H](c3ccc(O)cc3)[C@@H]1[C@H]2C | 493 |
| O=C(Cc1ccc(O)cc1)c1ccc(O)cc1O | 4530 |
| COc1cc([C@H]2OC[C@]3(CO)[C@H](C)[C@H]2C(C)=C[C@@H]3C)ccc1O | 2750 |

What follows are compounds tested against T1, Sex hormone-binding globulin (Homo sapiens) (assay: Relative binding affinity for human sex hormone-binding globulin (SHBG) compared to testosterone).
How it was run: as §1

| SMILES | relative binding affinity (RBA) |
| --- | --- |
| CC1=C[C@@H](C)[C@@]2(CO)CO[C@@H](c3ccc(O)cc3)[C@@H]1[C@H]2C | 125 |
| O=C(Cc1ccc(O)cc1)c1ccc(O)cc1O | 1150 |
| COc1cc([C@H]2OC[C@]3(CO)[C@H](C)[C@H]2C(C)=C[C@@H]3C)ccc1O | 696 |
